The text below walks through data of publication PMC3561764 (Nature, 2007).

Experiment [1] concerns EGFR kinase domain attached to lipid vesicles. Nature of the experiment: vesicle-based kinase assay. The class given is biochemical. Conditions: wild type kinase 3.5 μM, substrate peptide 1 mM, Fig. 2c. An outline of the steps:
(§1)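 Wild-type EGFR kinase domain assayed either free in solution at 14 μM, or tethered to lipid vesicles at 3.5 μM. Vesicle tethering raises the local kinase concentration and promotes asymmetric dimer formation. Substrate peptide was held at 1 mM in all runs. Activity is reported as initial velocity normalised by kinase concentration.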

Experiment [2] has as its system EGFR kinase domain K799E mutant. The experiment can be described thus: interaction with K799E mutant kinase domain. Format: binding. Conditions: Supplemental Figure 5.
Another experiment concerns EGFR kinase domain. Nature of the experiment: crystal structures of EGFR kinase domain/Mig6 peptide complexes. The class given is binding. The following applies: 25-residue epitope, residues 337–361.
For experiment [3], the system named is EGFR. The following applies: ref [3],[5],[12]; cited from earlier work.
For experiment [4], the system named is EGFR. The following applies: mouse skin; ref [8]; cited from earlier work.
In experiment [5] the target is wild type EGFR kinase domain (Homo sapiens, UniProt P00533). The experiment can be described thus: kinase assay in solution, wild type. Format: biochemical. Conditions: kinase 14 μM, substrate peptide 1 mM, Fig. 3b. An outline of the steps:
as §1

In experiment [6] the target is EGFR kinase domain, wild type (UniProt P00533 696-1022). Nature of the experiment: fluorescence polarisation. On the technique in general: Fluorescence polarisation rises when a labelled molecule tumbles more slowly, as on binding a larger partner.

No end group written: not given here.

On to “25-residue peptide: 25-residue peptide (residues 340–364), which lacks 3 residues in the N-terminal portion of Mig6^segment 1”, for which the “inhibition of the kinase domain attached to lipid vesicles, in words” value in experiment [1] is given as “much less potent”.

On to “Mig6^segment 1: 25-residue epitope of Mig6 sufficient for binding to the EGFR kinase domain (residues 337–361)”, for which the “effect of K799E kinase mutation on interaction with Mig6^segment 1” value in experiment [2] was “does not affect the conformation of the kinase domain or its interaction”. The “binding to the EGFR kinase domain (crystal structures)” value in the experiment with EGFR kinase domain is reported as “sufficient for binding to the EGFR kinase domain”.

B1: Mitogen-induced gene 6 (protein, UniProt Q9UJM3 1-462, looked up)
chain: MSIAGVAAQEIRVPLKTGFLHNGRAMGNMRKTYWSSRSEFKNNFLNIDPITMAYSLNSSAQERLIPLGHASKSAPMNGHCFAENGPSQKSSLPPLLIPPSENLGPHEEDQVVCGFKKLTVNGVCASTPPLTPIKNSPSLFPCAPLCERGSRPLPPLPISEALSLDDTDCEVEFLTSSDTDFLLEDSTLSDFKYDVPGRRSFRGCGQINYAYFDTPAVSAADLSYVSDQNGGVPDPNPPPPQTHRRLRRSHSGPAGSFNKPAIRISNCCIHRASPNSDEDKPEVPPRVPIPPRPVKPDYRRWSAEVTSSTYSDEDRPPKVPPREPLSPSNSRTPSPKSLPSYLNGVMPPTQSFAPDPKYVSSKALQRQNSEGSASKVPCILPIIENGKKVSSTHYYLLPERPPYLDKYEKFFREAEETNGGAQIQPLPADCGISSATEKPDSKTKMDLGGHVKRKHLSYVVSP
modifications: full-length C-terminal Myc tag
Take B1: the “binding to activated EGFR compared with unliganded receptor” value in the experiment on EGFR [3] was “bind more tightly to activated EGFR than to the unliganded receptor”. Also, the “inhibition of EGFR-mediated signals” value in the experiment with EGFR [4] is reported as “inhibits EGFR-mediated signals in mouse skin”.

B2: Mig6^segment 1–2 (Y358A) (peptide, UniProt Q9UJM3 336-412, looked up, variant M346L Y358A)
chain: KSLPSYLNGVLPPTQSFAPDPKAVSSKALQRQNSEGSASKVPCILPIIENGKKVSSTHYYLLPERPPYLDKYEKFFR
For B2, the “inhibition of basal activity of wild type kinase domain in solution, in words” value in experiment [5] is “does not show any inhibition”.

B3: 30-residue fluorescein-labeled Mig6 peptide (residues 334–363) M346L (peptide, UniProt Q9UJM3 334-363, looked up)
peptide: SPKSLPSYLNGVLPPTQSFAPDPKYVSSKA
modifications: also: fluorescein label, position not given here
As to B3, the binding result in experiment [6] is on record as “binds”.
